Experimental data from different studies.
Compare with care: the assays were run in different laboratories.
Target: Serine/threonine-protein kinase DCLK3 (DCLK3, Homo sapiens, UniProt Q9C098)
Sequence (Q9C098 1-648, as in one of the studies): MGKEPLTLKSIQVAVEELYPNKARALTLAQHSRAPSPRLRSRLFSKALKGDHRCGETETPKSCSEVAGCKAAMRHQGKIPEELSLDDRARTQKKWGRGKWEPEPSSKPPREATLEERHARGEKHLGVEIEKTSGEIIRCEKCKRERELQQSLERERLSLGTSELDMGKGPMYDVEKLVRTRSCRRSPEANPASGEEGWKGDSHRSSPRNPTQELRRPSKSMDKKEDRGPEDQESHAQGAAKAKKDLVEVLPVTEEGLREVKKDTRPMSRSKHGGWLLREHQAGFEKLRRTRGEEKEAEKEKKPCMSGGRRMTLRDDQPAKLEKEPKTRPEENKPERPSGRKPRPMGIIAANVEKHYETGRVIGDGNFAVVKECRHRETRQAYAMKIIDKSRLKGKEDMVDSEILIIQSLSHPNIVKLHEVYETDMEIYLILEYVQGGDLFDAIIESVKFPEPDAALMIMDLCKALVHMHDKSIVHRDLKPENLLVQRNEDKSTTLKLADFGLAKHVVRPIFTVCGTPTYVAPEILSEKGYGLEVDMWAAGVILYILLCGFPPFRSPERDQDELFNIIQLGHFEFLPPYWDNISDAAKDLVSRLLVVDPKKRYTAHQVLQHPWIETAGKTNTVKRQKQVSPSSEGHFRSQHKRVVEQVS

`Cc1cnc(Nc2ccc(C(=O)N3CCC(N4CCCC4)CC3)cc2)nc1-c1cc2ccccc2s1` gave a remaining binding of 0.5% (binding, competition with immobilised ligand; 1 µM).
`O=C(NCC1CCOCC1)c1n[nH]cc1NC(=O)c1c(F)cccc1F` gave a remaining binding of 61% (binding, competition with immobilised ligand; 1 µM).
`O=C(N1CCS(=O)(=O)CC1)N1C[C@H](c2ccc(OC(F)(F)F)cc2)C[C@H](c2nc(C3CC3)no2)C1` has a remaining binding of 100% (cell-free assay, competition with immobilised ligand; 1 µM).
For `C[C@@H](c1ccc(-n2cnc3c(N)ncnc32)cc1)N1CCc2nn(C)c(Cc3ccccc3)c2C1=O`, the remaining binding was 85% (binding, competition with immobilised ligand; 0.1 µM).
With `N[C@H]1CCN(c2nccc(-c3cnn4ncccc34)n2)C1` the remaining binding was 100% (binding; 1 µM).
`C=CC(=O)N1CCC(C(=O)NCC(=O)N2CCN(c3nc(-c4cnc(N)nc4C(F)F)nc(N4CCOCC4)n3)CC2)CC1` has a remaining binding of 96% (binding, competition with immobilised ligand; 1 µM).
With `CN(C)c1nccc(-c2cnc3ncccn23)n1` the remaining binding was 76% (binding; 1 µM).
`CNC(=O)[C@@H]1CC[C@@H](n2c(-c3ccc4cnccc4c3)nc3ccc(C(=O)NCc4cccc(C(N)=O)c4)cc32)C1` gave a remaining binding of 100% (binding, competition with immobilised ligand; 1 µM).
`CCCCN(CCCC)C(=O)CN1C[C@@H](c2cc(OC)c3c(c2)OCO3)[C@H](C(=O)O)[C@H]1CC(C)(C)CCC` gave a remaining binding of 100% (cell-free assay, competition with immobilised ligand; 1 µM).
For `FC(F)(F)Oc1cccc(-c2cnc3ccc(-c4ccncc4)nn23)c1`, the remaining binding was 100% (cell-free assay, competition with immobilised ligand; 5 µM).
`O=C(c1ccc(Nc2nccc(-c3cc4ccccc4s3)n2)cc1)N1CCC(N2CCCC2)CC1` gave a remaining binding of 45% (binding, competition with immobilised ligand; 1 µM).
The remaining binding of `CN(C)c1ncnc(-c2ccc3nc(Nc4cc(CN5CCN(C(=O)CC(F)(F)F)CC5)ccn4)[nH]c3c2)c1Cl` is reported as 92% (cell-free assay, competition with immobilised ligand; 1 µM).
`C[C@H]1CCN(c2nccc(-c3cnn4ncccc34)n2)C1` gave a remaining binding of 93% (binding; 1 µM).
The remaining binding of `O=C(NS(=O)(=O)c1ccc(NCC2CCOCC2)c([N+](=O)[O-])c1)c1ccc(N2CCN(Cc3ccc(C(F)(F)F)cc3-c3ccc(Cl)cc3)CC2)cc1Oc1cnc2[nH]ccc2c1` is reported as 93% (cell-free assay, competition with immobilised ligand; 1 µM).
`Cc1cnn2ncc(-c3ccnc(N(C)C)n3)c2c1` gave a remaining binding of 93% (binding; 1 µM).
`Nc1ncc2c(n1)-c1c([nH]c3ccc(C#CC4CC4)cc13)CCCC2` has a remaining binding of 100% (binding, competition with immobilised ligand; 1 µM).
With `O=C(c1ccc(Nc2ncc(Cl)c(-c3cc4ccccc4s3)n2)cc1)N1CCC(N2CCCC2)CC1` the remaining binding was 0.9% (binding, competition with immobilised ligand; 1 µM).
For `CC(C)(O)c1cncc(-c2nc3ccc(F)cc3n2C2CC2)c1`, the remaining binding was 100% (cell-free assay, competition with immobilised ligand; 1 µM).
`CN(C)c1nccc(-c2cnn3ncccc23)n1` gave a remaining binding of 100% (binding; 1 µM).
The remaining binding of `COc1ccc2c(c1)O[C@@H](c1ccc(OC)c(OC)c1)C[C@H]2NC(=O)C1(c2ccc3c(c2)OC(F)(F)O3)CC1` is reported as 98% (cell-free assay, competition with immobilised ligand; 1 µM).
`COc1ccnn2ncc(-c3ccnc(N(C)C)n3)c12` has a remaining binding of 100% (binding; 1 µM).
